Experimental data from ChEMBL document CHEMBL1153955, “Indolylarylsulfones bearing natural and unnatural amino acids. Discovery of potent inhibitors of HIV-1 non-nucleoside wild type and resistant mutant strains reverse transcriptase and coxsackie B4 virus” (J Med Chem, 2009).

Key:
Felid alphaherpesvirus 1 = assay: Antiviral activity against Feline herpesvirus in feline […] cells assessed as inhibition of virus-induced cytopathicity; format: functional, organism-based
Human alphaherpesvirus 1 [1] = assay: Antiviral activity against HSV1 KOS in human HEL cells assessed as protection against virus-induced cytopathicity; format: functional, organism-based; details: Human alphaherpesvirus 1, KOS
[2] = Cytotoxicity against human HEL cells assessed as drug level causing microscopically detectable alteration of normal cell morphology after 3 days; format: cell-based
L1210 = assay: Antiproliferative activity against mouse L1210 cells after 2 days; format: cell-based; details: L1210, 48 h
How it was run: (§1)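 Cells seeded at 5 × 10⁴ to 7.5 × 10⁴ cells/200 µL with or without serial compound dilutions; incubated at 37 °C for 2 days (L1210) or 3 days (Molt4/C8, CEM). Cell numbers counted with a Coulter counter. CC₅₀ = concentration reducing proliferation by 50% versus untreated controls, read from plots of cell number (% of control) against concentration. Means of at least two independent experiments.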

[3] = Cytotoxicity against MDCK cells assessed as drug level causing microscopically detectable alteration of normal cell morphology; format: cell-based, Canis lupus familiaris; details: dog
Coxsackievirus B4 [4] = assay: Antiviral activity against Coxsackievirus B4 in african green monkey Vero cells assessed as protection against virus-induced cytopathicity; format: functional, organism-based; details: Enterovirus B
How it was run: (§2)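 Confluent cell monolayers inoculated with 100 CCID₅₀ virus. After 1-2 h adsorption, residual virus removed and cultures incubated with varying compound concentrations. Cytopathicity scored once it reached completion in untreated infected controls. EC₅₀ = dose reducing virus-induced cytopathogenicity by 50%.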

[5] = Antiproliferative activity against human Molt4/C8 cells after 3 days; format: cell-based; details: MOLT-4, 72 h; how it was run: as §1
Punta Toro virus = assay: Antiviral activity against Punta Toro virus in african green monkey Vero cells assessed as protection against virus-induced cytopathicity; format: functional, organism-based; how it was run: as §2
[6] = Cytotoxicity against human HeLa cells assessed as drug level causing microscopically detectable alteration of normal cell morphology after 3 days; format: cell-based
How it was run: (§3)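 Serial compound dilutions added to confluent HeLa or Vero monolayers. MCC = minimum concentration causing microscopically detectable alteration of cell morphology after 3 days of incubation.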

[7] = Cytotoxicity against african green monkey Vero cells assessed as drug level causing microscopically detectable alteration of normal cell morphology after 3 days; format: cell-based; details: chlorocebus sabaeus; how it was run: as §3
[8] = molecular target: Human immunodeficiency virus type 1 reverse transcriptase (Human immunodeficiency virus 1, UniProt Q72547); assay: Inhibition of HIV1 reverse transcriptase p66/p51; details: read-out: IC50
Influenza A virus [9] = assay: Antiviral activity against influenza H1N1 virus in MDCK cells assessed as reduction of virus-induced cytopathicity by visual cytopathic effect scoring method; format: functional, organism-based
Influenza A virus H3N2 [10] = assay: Antiviral activity against influenza H3N2 virus in MDCK cells assessed as reduction of virus-induced cytopathicity by MTS method; format: functional, organism-based
Coxsackievirus B4 [11] = assay: Antiviral activity against Coxsackievirus B4 in human HeLa cells assessed as protection against virus-induced cytopathicity; format: functional, organism-based; details: Enterovirus B; how it was run: as §2
Vaccinia virus = assay: Antiviral activity against Vaccinia virus Lederle in human HEL cells assessed as protection against virus-induced cytopathicity; format: functional, organism-based; details: Orthopoxvirus vaccinia
[12] = test system: Human immunodeficiency virus 1; assay: Antiviral activity against HIV1 3B in human CEM cells assessed as protection against virus-induced cytopathicity after 4 days; format: functional, organism-based; details: Human immunodeficiency virus 1, 3B, CCRF-CEM, 96 h
How it was run: (§4)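 CEM cells (~3 × 10⁵ cells/mL) infected with ~100 CCID₅₀ per mL of HIV-1 (IIIB) or HIV-2 (ROD), then seeded into wells containing compound dilutions. After 4 days at 37 °C, syncytium (giant cell) formation was examined microscopically. EC₅₀ = concentration protecting CEM cells from HIV cytopathicity by 50%.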

[13] = molecular target: Human immunodeficiency virus type 1 reverse transcriptase (Human immunodeficiency virus 1, UniProt Q72547, L100I); assay: Inhibition of HIV1 reverse transcriptase p66/p51 L100I mutant; details: read-out: IC50
How it was run: (§5)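 Substrate was 0.5 µg poly(rA)/oligo(dT) 10:1 (0.3 µM 3′-OH ends) with 10 µM [³H]dTTP, at 37 °C. Acid-precipitable radioactivity was counted on GF/C filters after TCA washes.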

Human respirovirus 3 = assay: Antiviral activity against Parainfluenza virus type 3 in african green monkey Vero cells assessed as protection against virus-induced cytopathicity; format: functional, organism-based; details: Human respirovirus 3, Vero; how it was run: as §2
[14] = test system: Vesicular stomatitis virus; assay: Antiviral activity against VSV in human HeLa cells assessed as protection against virus-induced cytopathicity; format: functional, organism-based
[15] = test system: Mammalian orthoreovirus 1; assay: Antiviral activity against Reovirus 1 in african green monkey Vero cells assessed as protection against virus-induced cytopathicity; format: functional, organism-based; details: Mammalian orthoreovirus 1, Vero; how it was run: as §2
[16] = molecular target: Human immunodeficiency virus type 1 reverse transcriptase (Human immunodeficiency virus 1, UniProt Q72547, Y181I); assay: Inhibition of HIV1 reverse transcriptase p66/p51 Y181I mutant; details: read-out: IC50; how it was run: as §5
Influenza B virus [17] = assay: Antiviral activity against influenza B virus in MDCK cells assessed as reduction of virus-induced cytopathicity by MTS method; format: functional, organism-based
[18] = Cytotoxicity against feline CRFK cells by MTS assay; format: cell-based, Felis catus; details: cat
[19] = Cytotoxicity against MDCK cells by MTS assay; format: cell-based, Canis lupus familiaris; details: dog
Human alphaherpesvirus 1 [20] = assay: Antiviral activity against thymidine kinase deficient and acyclovir resistant HSV1 KOS in human HEL cells assessed as protection against virus-induced cytopathicity; format: functional, organism-based; details: Human alphaherpesvirus 1, KOS
Feline coronavirus = assay: Antiviral activity against Feline coronavirus in feline […] cells assessed as inhibition of virus-induced cytopathicity; format: functional, organism-based; details: Alphacoronavirus 1
Influenza B virus [21] = assay: Antiviral activity against influenza B virus in MDCK cells assessed as reduction of virus-induced cytopathicity by visual cytopathic effect scoring method; format: functional, organism-based
Human alphaherpesvirus 2 = assay: Antiviral activity against HSV2 G in human HEL cells assessed as protection against virus-induced cytopathicity; format: functional, organism-based; details: Human alphaherpesvirus 2, strain G; how it was run: as §2
[22] = test system: Respiratory syncytial virus; assay: Antiviral activity against RSV Long in human HeLa cells assessed as protection against virus-induced cytopathicity; format: functional, organism-based; how it was run: as §2
Sindbis virus = assay: Antiviral activity against Sindbis virus in african green monkey Vero cells assessed as protection against virus-induced cytopathicity; format: functional, organism-based; how it was run: as §2
Influenza A virus H3N2 [23] = assay: Antiviral activity against influenza H3N2 virus in MDCK cells assessed as reduction of virus-induced cytopathicity by visual cytopathic effect scoring method; format: functional, organism-based
[24] = test system: Human immunodeficiency virus 2; assay: Antiviral activity against HIV2 ROD in human CEM cells assessed as protection against virus-induced cytopathicity after 4 days; format: functional, organism-based; details: Human immunodeficiency virus 2, ROD, CCRF-CEM, 96 h; how it was run: as §4
CCRF-CEM = assay: Antiproliferative activity against human CEM cells after 3 days; format: cell-based; details: 72 h; how it was run: as §1
[25] = molecular target: Human immunodeficiency virus type 1 reverse transcriptase (Human immunodeficiency virus 1, UniProt Q72547, K103N); assay: Inhibition of HIV1 reverse transcriptase p66/p51 K103N mutant; details: read-out: IC50; how it was run: as §5
[26] = test system: Vesicular stomatitis virus; assay: Antiviral activity against VSV in human HEL cells assessed as protection against virus-induced cytopathicity; format: functional, organism-based
Influenza A virus [27] = assay: Antiviral activity against influenza H1N1 virus in MDCK cells assessed as reduction of virus-induced cytopathicity by MTS method; format: functional, organism-based; details: Influenza A virus, H1N1, MDCK

SMILES	EC50 (Felid alphaherpesvirus 1)	EC50 (Human alphaherpesvirus 1 [1])	MCC at 72 h [2]	IC50 (L1210)	MCC [3]	EC50 (Coxsackievirus B4 [4])	IC50 [5]	EC50 (Punta Toro virus)	MCC at 72 h [6]	MCC at 72 h [7]	IC50 [8]	EC50 (Influenza A virus [9])	EC50 (Influenza A virus H3N2 [10])	EC50 (Coxsackievirus B4 [11])	EC50 (Vaccinia virus)	EC50 [12]	IC50 [13]	EC50 (Human respirovirus 3)	EC50 [14]	EC50 [15]	other results
Cc1cc(C)cc(S(=O)(=O)c2c(C(=O)NCCC(N)=O)[nH]c3ccc(Cl)c(F)c23)c1	> 20 µM	> 20 µM	100 µM	42 µM	100 µM	> 20 µM	33 µM	> 20 µM	100 µM	100 µM	0.034 µM	> 20 µM	> 20 µM	9 µM	> 20 µM	0.002 µM	0.13 µM	> 20 µM	> 20 µM	> 20 µM	IC50 [16]: 7.16 µM; EC50 (Influenza B virus [17]): > 20 µM; CC50 [18]: 45.3 µM; CC50 [19]: 24.3 µM; EC50 (Human alphaherpesvirus 1 [20]): > 20 µM; EC50 (Feline coronavirus): > 20 µM; EC50 (Influenza B virus [21]): > 20 µM; EC50 (Human alphaherpesvirus 2): > 20 µM; EC50 [22]: 16 µM; EC50 (Sindbis virus): > 20 µM; EC50 (Influenza A virus H3N2 [23]): > 20 µM; EC50 [24]: > 10 µM; IC50 (CCRF-CEM): 30 µM; IC50 [25]: 0.783 µM; EC50 [26]: > 20 µM; EC50 (Influenza A virus [27]): > 20 µM
Cc1cc(C)cc(S(=O)(=O)c2c(C(=O)NCCC(N)=O)[nH]c3ccc(Br)cc23)c1	> 4 µM	> 4 µM	20 µM	46 µM	20 µM	16 µM	25 µM	> 20 µM	≥ 20 µM	100 µM	0.086 µM	> 4 µM	> 4 µM	11 µM	> 4 µM	0.0011 µM	0.169 µM	> 20 µM	> 20 µM	> 20 µM	IC50 [16]: 8.57 µM; EC50 (Influenza B virus [17]): > 4 µM; CC50 [18]: 15.6 µM; CC50 [19]: 8.5 µM; EC50 (Human alphaherpesvirus 1 [20]): > 4 µM; EC50 (Feline coronavirus): > 4 µM; EC50 (Influenza B virus [21]): > 4 µM; EC50 (Human alphaherpesvirus 2): > 4 µM; EC50 [22]: ≥ 20 µM; EC50 (Sindbis virus): > 20 µM; EC50 (Influenza A virus H3N2 [23]): > 4 µM; EC50 [24]: 23 µM; IC50 (CCRF-CEM): 36 µM; IC50 [25]: 0.42 µM; EC50 [26]: > 4 µM; EC50 (Influenza A virus [27]): > 4 µM
Cc1cc(C)cc(S(=O)(=O)c2c(C(=O)NC(C)CC(N)=O)[nH]c3ccc([N+](=O)[O-])cc23)c1 (stereo not drawn)	> 20 µM	> 4 µM	20 µM	37 µM	20 µM	> 20 µM	41 µM	> 20 µM	100 µM	100 µM	0.033 µM	> 4 µM	> 4 µM	≥ 20 µM	> 4 µM	0.0051 µM	0.191 µM	> 20 µM	> 20 µM	> 20 µM	IC50 [16]: 11.9 µM; EC50 (Influenza B virus [17]): > 4 µM; CC50 [18]: 21.1 µM; CC50 [19]: > 100 µM; EC50 (Human alphaherpesvirus 1 [20]): > 4 µM; EC50 (Feline coronavirus): > 20 µM; EC50 (Influenza B virus [21]): > 4 µM; EC50 (Human alphaherpesvirus 2): > 4 µM; EC50 [22]: > 20 µM; EC50 (Sindbis virus): > 20 µM; EC50 (Influenza A virus H3N2 [23]): > 4 µM; EC50 [24]: > 10 µM; IC50 (CCRF-CEM): 36 µM; IC50 [25]: 1.09 µM; EC50 [26]: > 4 µM; EC50 (Influenza A virus [27]): > 4 µM
